Source: ChEMBL document CHEMBL1138602, “Discovery of sodium 6-[(5-chloro-2-{[(4-chloro-2-fluorophenyl)methyl]oxy}phenyl)methyl]-2-pyridinecarboxylate (GSK269984A) an EP(1) receptor antagonist for the treatment of inflammatory pain” (Bioorg Med Chem Lett, 2009)
Each block holds one molecule with its values, some of them ahead of it.

Legend:
Cytochrome P450 2C19 = Cytochrome P450 2C19 (Homo sapiens, UniProt P33261); experiment: Inhibition of human CYP2C19; type: ADME
Summary of the method: (§1)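 Inhibition of metabolism of fluorometric substrates (Cypex protocol); IC50 values are the mean of three experiments ± standard deviation.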

Cytochrome P450 2C9 = Cytochrome P450 2C9 (Homo sapiens, UniProt P11712); experiment: Inhibition of human CYP2C9; type: ADME; summary of the method: as §1
Sequence of Cytochrome P450 2C9 (P11712 whole entry): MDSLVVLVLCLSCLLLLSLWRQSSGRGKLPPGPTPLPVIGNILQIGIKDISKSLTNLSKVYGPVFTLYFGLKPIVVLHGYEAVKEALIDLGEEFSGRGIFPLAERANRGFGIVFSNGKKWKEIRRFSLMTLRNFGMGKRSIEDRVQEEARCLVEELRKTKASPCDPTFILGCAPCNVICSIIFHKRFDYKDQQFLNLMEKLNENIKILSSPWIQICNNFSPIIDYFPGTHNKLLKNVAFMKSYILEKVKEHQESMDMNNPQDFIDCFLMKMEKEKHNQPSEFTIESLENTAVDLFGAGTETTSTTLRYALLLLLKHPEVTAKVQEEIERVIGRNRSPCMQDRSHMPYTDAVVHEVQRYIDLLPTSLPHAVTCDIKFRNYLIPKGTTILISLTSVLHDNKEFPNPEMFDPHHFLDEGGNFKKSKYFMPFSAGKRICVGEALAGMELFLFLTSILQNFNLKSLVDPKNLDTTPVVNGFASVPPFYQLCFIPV

Cytochrome P450 1A2 = molecular target: T1, Cytochrome P450 1A2 (Homo sapiens, UniProt P05177); experiment: Inhibition of human CYP1A2; type: ADME; summary of the method: as §1
T1 sequence (P05177 whole entry): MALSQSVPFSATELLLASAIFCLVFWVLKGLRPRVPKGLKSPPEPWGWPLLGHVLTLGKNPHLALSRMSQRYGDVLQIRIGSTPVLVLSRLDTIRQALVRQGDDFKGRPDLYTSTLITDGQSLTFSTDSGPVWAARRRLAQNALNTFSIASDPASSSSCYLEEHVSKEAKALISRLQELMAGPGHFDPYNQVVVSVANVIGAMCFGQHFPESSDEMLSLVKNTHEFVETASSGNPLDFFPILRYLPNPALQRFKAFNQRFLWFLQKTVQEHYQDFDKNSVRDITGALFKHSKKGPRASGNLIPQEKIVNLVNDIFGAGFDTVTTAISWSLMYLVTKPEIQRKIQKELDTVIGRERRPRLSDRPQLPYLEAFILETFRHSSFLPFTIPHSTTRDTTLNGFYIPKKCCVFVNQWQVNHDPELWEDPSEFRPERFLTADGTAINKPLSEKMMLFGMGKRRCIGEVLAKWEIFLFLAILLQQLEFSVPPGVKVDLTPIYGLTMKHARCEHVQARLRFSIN

[1] = Metabolic stability in rat liver microsomes assessed as compound turnover after 30 mins; type: ADME, Microsome; details: read-out: Stability
[2] = molecular target: T2, Prostaglandin E2 receptor EP1 subtype (Homo sapiens, UniProt P34995); experiment: Antagonist activity at human recombinant EP1 receptor expressed in CHO cells assessed as inhibition of PGE2-mediated intracellular calcium mobilization by FLIPR method; type: functional, cell-based
T2 sequence (P34995 whole entry): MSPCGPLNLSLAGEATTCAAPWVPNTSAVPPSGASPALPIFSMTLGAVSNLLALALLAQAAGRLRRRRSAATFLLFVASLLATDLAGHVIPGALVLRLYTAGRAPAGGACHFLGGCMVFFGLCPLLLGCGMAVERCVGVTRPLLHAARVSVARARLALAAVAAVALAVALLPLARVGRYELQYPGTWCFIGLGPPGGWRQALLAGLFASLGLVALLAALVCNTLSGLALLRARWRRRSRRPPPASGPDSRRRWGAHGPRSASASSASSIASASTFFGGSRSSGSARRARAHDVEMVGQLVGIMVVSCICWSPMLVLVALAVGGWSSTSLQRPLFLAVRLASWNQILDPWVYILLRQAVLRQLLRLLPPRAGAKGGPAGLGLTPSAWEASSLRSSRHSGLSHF
Summary of the method: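 CHO cells recombinantly overexpressing human EP1 receptor; antagonism measured as block of PGE2-mediated intracellular Ca2+ mobilization. Values are the mean of at least three experiments with standard deviations.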

[3] = Metabolic stability in human liver microsomes assessed as compound turnover after 30 mins; type: ADME, Microsome; details: read-out: Stability
Cytochrome P450 2D6 = Cytochrome P450 2D6 (Homo sapiens, UniProt P10635); experiment: Inhibition of human CYP2D6; type: ADME; summary of the method: as §1
Sequence of Cytochrome P450 2D6 (P10635 whole entry): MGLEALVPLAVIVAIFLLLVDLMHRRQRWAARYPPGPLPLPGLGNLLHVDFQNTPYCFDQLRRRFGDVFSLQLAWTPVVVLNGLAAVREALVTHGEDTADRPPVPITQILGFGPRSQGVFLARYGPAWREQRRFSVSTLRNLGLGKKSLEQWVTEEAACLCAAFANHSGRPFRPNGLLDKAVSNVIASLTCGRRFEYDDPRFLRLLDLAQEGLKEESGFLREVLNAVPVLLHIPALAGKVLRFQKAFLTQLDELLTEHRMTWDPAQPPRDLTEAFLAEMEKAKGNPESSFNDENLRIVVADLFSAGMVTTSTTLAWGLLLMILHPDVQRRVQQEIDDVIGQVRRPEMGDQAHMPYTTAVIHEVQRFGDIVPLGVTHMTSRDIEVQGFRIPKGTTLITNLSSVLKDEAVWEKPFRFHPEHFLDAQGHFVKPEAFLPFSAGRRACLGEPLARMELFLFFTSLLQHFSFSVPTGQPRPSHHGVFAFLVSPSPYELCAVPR

[4] = Lipophilicity, log D at pH 7.4; type: physicochemical; details: buffer
[5] = molecular target: T2, Prostaglandin E2 receptor EP1 subtype; experiment: Displacement of [3H]PGE2 from human EP1 receptor expressed in CHO cells; type: cell-based
Summary of the method: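 Radioligand binding with [3H]-PGE2 in CHO cells overexpressing human EP1 receptor. Values are the mean of at least three experiments with standard deviations.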

Rattus norvegicus [6] = experiment: […] activity against complete Freund's adjuvant-induced inflammatory pain in rat assessed as reversal of hypersensitivity at 10 mg/kg, po administered 23 hrs post-adjuvant challenge measured after 1 hr; type: functional
Summary of the method: (§2)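 Rats given adjuvant by intraplantar injection; oral dosing at 1, 3 and 10 mg/kg 23 h later. Hypersensitivity assessed by weight-bearing 1 h post-dose. ED50 derived across doses.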

Brain = experiment: (§3) Drug level in brain of complete Freund's adjuvant-induced rat inflammatory pain model at 10 mg/kg, po administered after 23 hrs of adjuvant challenge measured after 1 hr; type: ADME, organism-based; design: dose 10 mg/kg, route oral; details: in vivo, 1 h
Summary of the method: (§4)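 CFA rat study: oral doses of 1, 3 or 10 mg/kg given 23 h after intraplantar adjuvant, samples 1 h post-dose. Blood values are the mean from seven animals. Brain values are the mean from three animals.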

[7] = Selectivity for human recombinant EP1 receptor over DP1
Cytochrome P450 3A4 [8] = molecular target: T3, Cytochrome P450 3A4 (Homo sapiens, UniProt P08684); experiment: Inhibition of human CYP3A4 using DEF substrate; type: ADME
T3 sequence (P08684 whole entry): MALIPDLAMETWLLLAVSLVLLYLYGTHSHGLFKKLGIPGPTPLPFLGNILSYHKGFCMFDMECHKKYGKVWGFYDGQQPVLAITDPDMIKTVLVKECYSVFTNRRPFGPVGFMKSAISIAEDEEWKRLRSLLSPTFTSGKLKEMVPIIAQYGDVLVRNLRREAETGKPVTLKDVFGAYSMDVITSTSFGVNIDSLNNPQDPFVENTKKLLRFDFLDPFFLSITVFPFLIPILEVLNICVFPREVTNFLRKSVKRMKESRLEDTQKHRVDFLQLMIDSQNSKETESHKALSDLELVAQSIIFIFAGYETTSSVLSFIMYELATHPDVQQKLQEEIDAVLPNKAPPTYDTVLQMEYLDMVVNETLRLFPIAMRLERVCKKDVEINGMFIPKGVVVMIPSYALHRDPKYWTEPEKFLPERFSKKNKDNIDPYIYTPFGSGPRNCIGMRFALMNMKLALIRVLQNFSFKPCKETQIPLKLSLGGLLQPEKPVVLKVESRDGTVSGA

[9] = Drug level in brain of complete Freund's adjuvant-induced rat inflammatory pain model at 3 mg/kg, po administered after 23 hrs of adjuvant challenge measured after 1 hr; type: ADME, organism-based; design: dose 3 mg/kg, route oral; details: read-out: Drug uptake; summary of the method: as §4
[10] = Drug level in blood of complete Freund's adjuvant-induced rat inflammatory pain model at 1 mg/kg, po administered after 23 hrs of adjuvant challenge measured after 1 hr; type: ADME, organism-based; design: dose 1 mg/kg, route oral; details: read-out: Drug uptake; summary of the method: as §4
[11] = Drug level in blood of complete Freund's adjuvant-induced rat inflammatory pain model at 3 mg/kg, po administered after 23 hrs of adjuvant challenge measured after 1 hr; type: ADME, organism-based; design: dose 3 mg/kg, route oral; details: read-out: Drug uptake; summary of the method: as §4
[12] = Ratio of drug level in brain to blood in complete Freund's adjuvant-induced rat inflammatory pain model at 1 mg/kg, po administered after 23 hrs of adjuvant challenge measured after 1 hr; type: ADME, organism-based; design: dose 1 mg/kg, route oral; details: brain and blood
Summary of the method: (§5)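 Rat CFA inflammatory pain model: oral dosing at 1, 3 or 10 mg/kg 23 h after intraplantar adjuvant; blood and brain sampled 1 h post-dose from the same animal; Br:Bl ratio is the mean from three animals.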

Cytochrome P450 3A4 [13] = molecular target: T3, Cytochrome P450 3A4; experiment: Inhibition of human CYP3A4 using PPR substrate; type: ADME
[14] = as §3; type: ADME, organism-based; design: dose 10 mg/kg, route oral; details: brain, read-out: Drug uptake; summary of the method: as §4
[15] = Ratio of drug level in brain to blood in complete Freund's adjuvant-induced rat inflammatory pain model at 10 mg/kg, po administered after 23 hrs of adjuvant challenge measured after 1 hr; type: ADME, organism-based; design: dose 10 mg/kg, route oral; details: brain and blood; summary of the method: as §5
[16] = Drug level in brain of complete Freund's adjuvant-induced rat inflammatory pain model at 1 mg/kg, po administered after 23 hrs of adjuvant challenge measured after 1 hr; type: ADME, organism-based; design: dose 1 mg/kg, route oral; details: read-out: Drug uptake; summary of the method: as §4
Rattus norvegicus [17] = experiment: […] activity against complete Freund's adjuvant induced inflammatory pain in po dosed rat assessed as reversal of hypersensitivity post-adjuvant challenge after 1 hr; type: functional; summary of the method: as §2
[18] = Drug level in blood of complete Freund's adjuvant-induced rat inflammatory pain model at 10 mg/kg, po administered after 23 hrs of adjuvant challenge measured after 1 hr; type: ADME, organism-based; design: dose 10 mg/kg, route oral; details: read-out: Drug uptake; summary of the method: as §4
[19] = Ratio of drug level in brain to blood in complete Freund's adjuvant-induced rat inflammatory pain model at 3 mg/kg, po administered after 23 hrs of adjuvant challenge measured after 1 hr; type: ADME, organism-based; design: dose 3 mg/kg, route oral; details: brain and blood; summary of the method: as §5

Sequence of Cytochrome P450 2C19 (P33261 whole entry): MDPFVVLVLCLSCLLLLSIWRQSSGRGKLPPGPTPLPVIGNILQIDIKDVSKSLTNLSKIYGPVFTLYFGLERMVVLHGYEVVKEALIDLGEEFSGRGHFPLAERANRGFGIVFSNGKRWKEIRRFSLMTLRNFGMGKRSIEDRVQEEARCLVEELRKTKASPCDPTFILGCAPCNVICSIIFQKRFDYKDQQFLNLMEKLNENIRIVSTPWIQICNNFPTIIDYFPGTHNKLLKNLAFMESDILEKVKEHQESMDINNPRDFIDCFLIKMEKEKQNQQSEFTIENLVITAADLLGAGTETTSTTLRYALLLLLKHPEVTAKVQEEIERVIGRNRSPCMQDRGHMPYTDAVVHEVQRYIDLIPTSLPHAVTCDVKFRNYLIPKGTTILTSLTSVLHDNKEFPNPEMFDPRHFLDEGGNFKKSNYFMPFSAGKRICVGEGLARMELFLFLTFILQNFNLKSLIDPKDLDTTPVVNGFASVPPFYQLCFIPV

SMILES: O=C(O)c1cccc(C2=C(c3cc(Cl)ccc3OCc3ccc(F)cc3F)CCC2)n1
fold change (FC) [7]: > 400

SMILES: O=C(O)c1cccc(Cc2cc(Cl)ccc2OCc2ccccc2F)n1
IC50 [5]: 79.4 nM

SMILES: O=C(O)c1cccc(Cc2cc(Cl)ccc2OCc2c(F)cc(F)cc2F)n1
IC50 [5]: 79.4 nM

SMILES: O=C(O)c1cccc(Cc2cc(Cl)ccc2OCc2ccc(F)cc2)n1
IC50 [5]: 100 nM

SMILES: O=C(O)c1cccc(Cc2cc(Cl)ccc2OCC2CC2)n1
IC50 [5]: 200 nM

SMILES: O=C(O)c1cccc(Cc2cc(Cl)ccc2OCC2CCCC2)n1
IC50 [5]: 31.6 nM

SMILES: O=C(O)c1cccc(Cc2cc(Cl)ccc2OCC2CCCCC2)n1
IC50 [5]: 100 nM

Second part, led by results:

IC50 (Cytochrome P450 2C19): > 50 µM | IC50 (Cytochrome P450 2C9): 4.8 µM | IC50 (Cytochrome P450 1A2): 32 µM | metabolised at 0.5 h [1]: < 15% | Ki [2]: 25.1 nM | metabolised at 0.5 h [3]: < 15% | IC50 (Cytochrome P450 2D6): > 50 µM | logD [4]: 2.6 | IC50 [5]: 10 nM
SMILES: O=C(O)c1cccc(Cc2cc(Cl)ccc2OCc2ccc(Cl)cc2Cl)n1

Ratio (Brain): < 0.05 | IC50 [5]: 0.129 nM
SMILES: Cc1cc(C(=O)[O-])nn1Cc1cc(Br)ccc1OCc1ccc(Cl)cc1Cl.[Na+]
Activity (Rattus norvegicus [6]): 70%

IC50 [5]: 39.8 nM
SMILES: O=C(O)c1cccc(Cc2cc(Cl)ccc2OCc2ccc(Cl)cc2)n1

IC50 [5]: 25.1 nM
SMILES: O=C(O)c1cccc(Cc2cc(Cl)ccc2OCc2ccc(F)cc2F)n1

IC50 [5]: 39.8 nM
SMILES: O=C(O)c1cccc(Cc2cc(Cl)ccc2OCc2ccccc2Cl)n1

IC50 (Cytochrome P450 2C19): 28 µM | IC50 (Cytochrome P450 2C9): 15 µM | IC50 (Cytochrome P450 3A4 [8]): 35 µM | IC50 (Cytochrome P450 1A2): 61 µM | concentration at 1 h [9]: 256 nM | concentration at 1 h [10]: 346 nM | concentration at 1 h [11]: 836 nM | Kp at 1 h [12]: 0.31 | Ki [2]: 100 nM | IC50 (Cytochrome P450 3A4 [13]): > 100 µM | concentration at 1 h [14]: 1120 nM | IC50 (Cytochrome P450 2D6): > 100 µM | Kp at 1 h [15]: 0.31 | logD [4]: 2 | IC50 [5]: 12.6 nM | concentration at 1 h [16]: 93 nM | concentration at 1 h [18]: 3.01 µM | Kp at 1 h [19]: 0.3
SMILES: O=C([O-])c1cccc(Cc2cc(Cl)ccc2OCc2ccc(F)cc2Cl)n1.[Na+]
ED50 (Rattus norvegicus [17]): 5.6 mg/kg
